Assay results pooled from the literature.
Lines come from different studies, so protocols differ.

`CC(Cc1ccc(O)cc1)NCC(O)c1cc(O)cc(O)c1` (stereo not drawn) gave an IC50 of 0.12 µM (THP-1; TNF-α release, inhibitor; 17 h, LPS-stimulated).
`O=C(Nc1ncc([N+](=O)[O-])s1)c1cccnc1` has an IC50 of greater than 100 µM (Chikungunya virus; viral replication, luciferase; BHK-21; 16 h).
`O=c1c(O)c(-c2ccc(O[C@@H]3O[C@H](CO)[C@@H](O)[C@H](O)[C@H]3O)c(O)c2)oc2cc(O)cc(O)c12` has an IC50 of 28.5 mg/L (DPPH scavenging, absorbance).
`C[C@]12CCC(=O)C(O)=C1CC[C@@H]1[C@@H]2CC[C@]2(C)C(=O)CC[C@@H]12` has an IC50 of greater than 20 µM (FaDu; cell growth or viability; 72 h).
`O=c1c(O[C@@H]2O[C@H](CO)[C@H](O)[C@H](O)[C@H]2O)c(-c2ccc(O)c(O)c2)oc2cc(O)cc(O)c12` gave an IC50 of 142 µM (DPPH scavenging, absorbance; 30 min).
`COc1ccc(O)c(C(C)(C)C)c1` has an IC50 of 10.1 mg/L (DPPH scavenging, absorbance).
With `Cc1ccc(C2CC2C(=O)NC(C(N)=O)c2ccccc2)cc1C` (stereo not drawn) the IC50 was greater than 100 µM (Chikungunya virus; viral replication, luciferase; BHK-21; 16 h).
`COc1c(N2CCNC(C)C2)c(F)cc2c(=O)c(C(=O)O)cn(C3CC3)c12` (stereo not drawn) gave an MIC of greater than 4 mg/L (Haemophilus influenzae; microbial growth).
`O=C(Nc1ccc(O)cc1)c1ccccc1O` gave an IC50 of greater than 100 µM (Chikungunya virus; viral replication, luciferase; BHK-21; 16 h).
With `Cc1cc(C(C)(C)C)c(O)c(C(C)(C)C)c1` the IC50 was 308 µM (DPPH scavenging, absorbance; 30 min).
`CCCCCCCCCOc1ccc2[nH]cc(CCN)c2c1` gave an IC50 of 7.3 µM (FaDu; cell growth or viability; 72 h).
`COc1c(N2C[C@@H]3CCCN[C@@H]3C2)c(F)cc2c(=O)c(C(=O)O)cn(C3CC3)c12` gave an MIC of greater than 4 mg/L (Haemophilus influenzae; microbial growth).
`O=C(Nc1ncc([N+](=O)[O-])s1)c1cc(Cl)ccc1Cl` has an IC50 of 8.3 µM (Chikungunya virus; viral replication, luciferase; BHK-21; 16 h).
The MIC of `O=C(O)c1cn(C2CC2)c2cc(N3CCNCC3)c(F)cc2c1=O` is reported as greater than 4 mg/L (Haemophilus influenzae; microbial growth).
With `O=C1O[C@H]([C@@H](O)CO)C(O)=C1O` the IC50 was 10.2 µM (DPPH scavenging).
